Assay results taken from ChEMBL document CHEMBL1156597, “Structure-activity relationship of kahalalide F synthetic analogues” (J Med Chem, 2008).

Tests used:
PANC-1 = assay: Cytotoxicity against human PANC1 cells after 48 hrs by SRB assay; assay type: functional; details: PANC-1, 48 h; for CC50: read-out: LC50 (the source's name)
Outline: (§1)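 Cells grown in RPMI 1640 with 10% FBS and penicillin/streptomycin at 37 °C and 5% CO₂, trypsinized, then seeded at 5 × 10³/well. After 18 h drug-free attachment, samples in DMSO/EtOH/PBS (0.5:0.5:99) were added for 48 h continuous exposure. Cells were fixed with cold TCA (1 h, 4 °C) and stained with SRB (10 min). Tris-solubilized stain read at 490 nm. Triplicate wells, mean ± SD; GI₅₀ derived.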

LoVo [1] = assay: Cytotoxicity against human doxorubicin resistant LoVo cells after 48 hrs by SRB assay; assay type: functional; details: for CC50: read-out: LC50 (the source's name); outline: as §1
LNCaP = assay: Cytotoxicity against human LNcaP cells after 48 hrs by SRB assay; assay type: functional; details: for CC50: read-out: LC50 (the source's name); outline: as §1
[2] = Cytotoxicity against human HeLa-APL cells after 48 hrs by SRB assay; assay type: functional; outline: as §1
HT-29 = assay: Cytotoxicity against human HT29 cells after 48 hrs by SRB assay; assay type: functional, cell-based; details: Homo sapiens, HT-29, 48 h; for CC50: read-out: LC50 (the source's name); outline: as §1
[3] = Cytotoxicity against human IGROV cells after 48 hrs by SRB assay; assay type: functional; details: for CC50: read-out: LC50 (the source's name); outline: as §1
HeLa = assay: Cytotoxicity against human HeLa cells after 48 hrs by SRB assay; assay type: functional; details: read-out: LC50 (the source's name); outline: as §1
DU-145 = assay: Cytotoxicity against human DU145 cells after 48 hrs by SRB assay; assay type: functional, cell-based; details: Homo sapiens, DU-145, 48 h; for CC50: read-out: LC50 (the source's name); outline: as §1
SK-MEL-28 = assay: Cytotoxicity against human SK-MEL-28 cells after 48 hrs by SRB assay; assay type: functional, cell-based; details: Homo sapiens, SK-MEL-28, 48 h; for GI50: read-out: GI50; for CC50: read-out: LC50 (the source's name); outline: as §1
K562 = assay: Cytotoxicity against human K562 cells after 48 hrs by SRB assay; assay type: functional; details: K562, 48 h; for CC50: read-out: LC50 (the source's name); outline: as §1
LoVo [4] = assay: Cytotoxicity against human LoVo cells after 48 hrs by SRB assay; assay type: functional; details: for CC50: read-out: LC50 (the source's name)
A549 = assay: Cytotoxicity against human A549 cells after 48 hrs by SRB assay; assay type: functional, cell-based; details: Homo sapiens, A549, 48 h; for GI50: read-out: GI50; outline: as §1
[5] = Cytotoxicity against human IGROV-ET cells after 48 hrs by SRB assay; assay type: functional; details: for CC50: read-out: LC50 (the source's name); outline: as §1

Compound	GI50 (PANC-1) [nM]	TGI (PANC-1) [nM]	CC50 (PANC-1) [nM]	GI50 (LoVo [1]) [nM]	TGI (LoVo [1]) [nM]	CC50 (LoVo [1]) [nM]	GI50 (LNCaP) [nM]	TGI (LNCaP) [nM]	CC50 (LNCaP) [nM]	LC50 (concentration giving 50% net cell kill) [2] [nM]	CC50 (HT-29) [nM]	CC50 [3] [nM]	CC50 (HeLa) [nM]	CC50 (DU-145) [nM]	TGI (SK-MEL-28) [nM]	CC50 (SK-MEL-28) [nM]	CC50 (K562) [nM]	CC50 (LoVo [4]) [nM]	LC50 (A549) [nM]	CC50 [5] [nM]	also measured
C/C=C1\NC(=O)[C@H](Cc2ccccc2)NC(=O)[C@@H](C(C)C)NC(=O)[C@@H]([C@@H](C)CC)NC(=O)[C@H](NC(=O)[C@H](NC(=O)[C@H](CCCN)NC(=O)[C@H]2CCCN2C(=O)[C@H](NC(=O)[C@@H](NC(=O)[C@@H](NC(=O)[C@H](NC(=O)CCCC(C)C)[C@@H](C)O)[C@@H](C)O)C(C)C)C(C)C)[C@@H](C)CC)[C@@H](C)OC(=O)[C@H](C(C)C)NC1=O	3910	5260	2810	325	327	331	1950	2580	1140	977	575	582	1020	9290	1160	1100	2370	896	1030	257	GI50 [2]: 1040 nM; TGI [2]: 1520 nM; GI50 (HT-29): 1060 nM; TGI (HT-29): 886 nM; GI50 [3]: 909 nM; GI50 ([3]; read-out: GI50): 1170 nM; TGI (DU-145): 1150 nM; GI50 (DU-145; read-out: GI50): 1470 nM; GI50 (SK-MEL-28): 1220 nM; GI50 (LoVo [4]): 367 nM; TGI (LoVo [4]): 727 nM; TGI (A549): 1260 nM; GI50 (A549): 1550 nM; GI50 [5]: 231 nM; GI50 ([5]; read-out: GI50): 1000 nM
C/C=C1\NC(=O)[C@H](Cc2ccccc2)NC(=O)[C@@H](C(C)C)NC(=O)[C@@H]([C@H](C)CC)NC(=O)[C@H](NC(=O)[C@H](NC(=O)[C@H](CCCN)NC(=O)[C@H]2Cc3ccccc3CN2C(=O)[C@H](NC(=O)[C@@H](NC(=O)[C@@H](NC(=O)[C@H](NC(=O)CC[C@@H](C)CC)C(C)C)[C@@H](C)O)C(C)C)C(C)C)[C@H](C)CC)[C@H](C)OC(=O)[C@H](C(C)C)NC1=O	–	–	1950	2290	2490	1740	–	–	1510	947	426	464	1050	1370	3110	1560	2100	685	6500	527	GI50 [3]: 806 nM; GI50 ([3]; read-out: GI50): 1520 nM; TGI (DU-145): 2280 nM; GI50 (DU-145; read-out: GI50): 2390 nM; GI50 (SK-MEL-28): 3630 nM; GI50 (LoVo [4]): 2620 nM; TGI (LoVo [4]): 2540 nM; TGI (A549): 1540 nM; GI50 (A549): 1430 nM; GI50 [5]: 779 nM; GI50 ([5]; read-out: GI50): 1060 nM
C/C=C1\NC(=O)[C@H](Cc2ccccc2)NC(=O)[C@@H](C(C)C)NC(=O)[C@@H]([C@H](C)CC)NC(=O)[C@H](NC(=O)[C@H](NC(=O)[C@H](CCCN)NC(=O)[C@H]2CCCN2C(=O)[C@H](NC(=O)[C@@H](NC(=O)[C@@H](NC(=O)[C@@H](CC(C)C)NC(=O)CCCC(C)C)[C@@H](C)O)C(C)C)C(C)C)[C@H](C)CC)[C@H](C)OC(=O)[C@H](C(C)C)NC1=O	2910	5210	2790	325	329	3370	1790	2550	1130	948	509	5640	955	889	1070	1060	2180	856	1080	365	GI50 [2]: 1000 nM; TGI [2]: 1460 nM; GI50 (HT-29): 661 nM; TGI (HT-29): 728 nM; GI50 [3]: 845 nM; GI50 ([3]; read-out: GI50): 1050 nM; TGI (DU-145): 1070 nM; GI50 (DU-145; read-out: GI50): 1340 nM; GI50 (SK-MEL-28): 1090 nM; GI50 (K562): 2720 nM; TGI (K562): 2430 nM; GI50 (LoVo [4]): 608 nM; TGI (LoVo [4]): 842 nM; GI50 [5]: 298 nM; GI50 ([5]; read-out: GI50): 1310 nM
C/C=C1\NC(=O)[C@H](Cc2ccccc2)NC(=O)[C@@H](C(C)C)NC(=O)[C@@H]([C@H](C)CC)NC(=O)[C@H](NC(=O)[C@H](NC(=O)[C@H](CCCN)NC(=O)[C@@H]2CC[C@H](c3ccccc3)N2C(=O)[C@H](NC(=O)[C@@H](NC(=O)[C@@H](NC(=O)[C@H](NC(=O)CC[C@@H](C)CC)C(C)C)[C@@H](C)O)C(C)C)C(C)C)[C@H](C)CC)[C@H](C)OC(=O)[C@H](C(C)C)NC1=O	–	–	1940	–	–	1780	–	–	1550	938	643	499	1040	1360	–	1540	2080	756	6440	5220	GI50 (LoVo [4]): 7330 nM; TGI (LoVo [4]): 6170 nM
C/C=C1\NC(=O)[C@H](Cc2ccccc2)NC(=O)[C@@H](C(C)C)NC(=O)[C@@H]([C@H](C)CC)NC(=O)[C@H](NC(=O)[C@H](NC(=O)[C@H](CCCN)NC(=O)[C@@H]2CCCN2C(=O)[C@H](NC(=O)[C@@H](NC(=O)[C@@H](NC(=O)[C@H](NC(=O)CC[C@@H](C)CC)C(C)C)[C@@H](C)O)C(C)C)C(C)C)[C@H](C)CC)[C@H](C)OC(=O)[C@H](C(C)C)NC1=O	–	–	2040	–	–	1870	–	–	1630	986	6760	525	1090	1430	–	1620	2180	794	6780	549	–
C/C=C1\NC(=O)[C@H](Cc2ccccc2)NC(=O)[C@@H](C(C)C)NC(=O)[C@@H]([C@H](C)CC)NC(=O)[C@H](NC(=O)[C@H](NC(=O)[C@H](CCCN)NC(=O)[C@H]2CCCN2C(=O)[C@H](NC(=O)[C@@H](NC(=O)[C@@H](NC(=O)[C@@H](NC(=O)CCCC(C)C)C(C)C)[C@@H](C)O)C(C)C)C(C)C)[C@H](C)CC)[C@H](C)OC(=O)[C@H](C(C)C)NC1=O	1510	1560	1590	1760	2250	2880	853	911	967	969	501	668	1020	842	1030	1060	153	2090	1040	527	GI50 [2]: 1040 nM; TGI [2]: 1510 nM; GI50 (HT-29): 635 nM; TGI (HT-29): 728 nM; GI50 (DU-145): 771 nM; GI50 (DU-145; read-out: GI50): 549 nM; GI50 (SK-MEL-28): 1000 nM; GI50 (LoVo [4]): 1300 nM; TGI (LoVo [4]): 3250 nM; TGI (A549): 1180 nM; GI50 (A549): 1330 nM; GI50 [5]: 529 nM; GI50 ([5]; read-out: GI50): 2890 nM
C/C=C1\NC(=O)[C@H](Cc2ccccc2)NC(=O)[C@@H](C(C)C)NC(=O)[C@@H]([C@H](C)CC)NC(=O)[C@H](NC(=O)[C@H](NC(=O)[C@H](CCCN)NC(=O)[C@H]2CCCN2C(=O)[C@H](NC(=O)[C@@H](NC(=O)[C@@H](NC(=O)[C@H]2CCCN2C(=O)CCCC(C)C)[C@@H](C)O)C(C)C)C(C)C)[C@H](C)CC)[C@H](C)OC(=O)[C@H](C(C)C)NC1=O	2750	3800	2820	3510	3370	3270	1160	1110	1060	1010	1140	768	1090	1160	1240	1140	1800	1500	1240	426	GI50 [2]: 1180 nM; TGI [2]: 1650 nM; GI50 (SK-MEL-28): 1050 nM; GI50 (K562): 1310 nM; TGI (K562): 1530 nM; GI50 [5]: 608 nM; GI50 ([5]; read-out: GI50): 4700 nM
C/C=C1\NC(=O)[C@H](Cc2ccccc2)NC(=O)[C@@H](C(C)C)NC(=O)[C@@H]([C@H](C)CC)NC(=O)[C@H](NC(=O)[C@H](NC(=O)[C@H](CCCN)NC(=O)[C@H]2CCCN2C(=O)[C@H](NC(=O)CCCCCCCCCCCCC)C(C)C)[C@H](C)CC)[C@H](C)OC(=O)[C@H](C(C)C)NC1=O	2450	2400	2160	–	–	5370	7210	8100	8020	–	6890	5330	–	17900	–	1870	3390	3980	2650	5190	GI50 (K562): 3000 nM; TGI (K562): 3470 nM
